# ChEMBL document CHEMBL4513216, “Probing the Open Global Health Chemical Diversity Library for Multistage-Active Starting Points for Next-Generation Antimalarials” (ACS Infect Dis, 2020)
# Assay: Toxicity liver stage against HepG2, at 10uM
# Assay type: cell-based
# Parameters: test concentration 10 uM, cell line HepG2-A16-CD81EGFP
# Settings: human, HepG2-A16-CD81EGFP cells; read-out: INHIBITION
# Outline: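 Uninfected HepG2-A16-CD81EGFP cells, 3 × 10^3 per well, 1536-well, plated on prespotted compound at 10 μM final, parasite-free screening media added to match infected plates; puromycin 10 μM positive, DMSO 0.5% negative; run in parallel with 48 h PbLuc assay at 37 °C, 5% CO2; viability by CellTiter-Glo luminescence, normalized to controls.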
row,Compound,cytotoxicity at 10 µM
1,Cn1ccnc1CN1C(=O)CO[C@H]2CN(Cc3ccc(F)c(F)c3)C[C@H]21,-2.83%
2,COc1ccc(CN2CCOC[C@H](Oc3cccnc3)C2)cc1,-4.03%
3,COc1ccc(CNC[C@H]2Cn3ccnc3CO2)cn1,8.73%
4,CCN(CC)S(=O)(=O)c1ccc2c(c1)N(Cc1ccncc1)C(=O)CS2,-5.62%
5,O=C(Cn1cccc(S(=O)(=O)N2CCCC2)c1=O)c1ccccc1Cl,1.08%
6,O=C(Nc1cnc(Oc2ccccc2)nc1)C1CC1,0.174%
7,Cc1ccc(C(=O)NCCn2nc(-n3cncn3)ccc2=O)c(C)c1,-1.25%
8,CS(=O)(=O)NCc1cncc2c1CCN(C(=O)c1ccccn1)C2,0.734%
9,O=C(c1ccco1)N1Cc2nccn2CC(Cn2ncccc2=O)C1 (stereo not given),5.09%
10,O=C(c1cnccn1)N1CCC2(CCN(Cc3ccsc3)CC2)CC1,1.2%
11,O=C(c1ccncn1)N1CCO[C@H]2[C@@H](OCc3cccnc3)CC[C@@H]21,-7.69%
12,O=C(O)[C@H]1OCC(=O)N(Cc2cccc(F)c2)[C@@H]1c1ccc(Cl)cc1,8.9%
13,CN1C[C@@H](C(=O)NC(C)(C)C)[C@@]2(CCc3ccccc3C(=O)N2)C1,-3.79%
14,Cc1cnc(CC2COCCN(C(=O)CN3CCOCC3)C2)cn1 (stereo not given),9.07%
15,Cc1c(CN2CCCC(O)C2)[nH]c2ccc(F)cc12 (stereo not given),9.35%
16,Cc1cc(Oc2ccccc2)nc(C2CCCCN2)n1 (stereo not given),-2.64%
17,CC(C)S(=O)(=O)N1C[C@@H](c2ccccc2)[C@H]2[C@H]1CCCCCN2C,0.247%
18,CN1CCN(c2ncccc2N)CC1,11.5%
19,CN(CCc1ccccn1)C(=O)Nc1cc(C(F)(F)F)c[nH]c1=O,17.2%
20,O=S(=O)(c1ccccc1)N1CCCC(Cn2cncn2)C1 (stereo not given),-4.28%
21,CCC1CN(CC(=O)NC2(C#N)CCCC2)CCN1CCOC (stereo not given),4.56%
22,Cc1ncsc1C(=O)N1CCCC1c1c(C)nn(C)c1C (stereo not given),0.71%

row,Compound,cytotoxicity at 10 µM
1,N#Cc1cccnc1N1CCC(Nc2ccccc2)C1 (stereo not given),-3.37%
2,N#CC1(NC(=O)c2nccc3ccccc23)CCC2(CC1)OCCO2,2.48%
3,COc1ccc2c(c1)CN(c1nc(C)cc(C)n1)CC2,-0.734%
4,CCN(CC)c1ccc(CNC(=O)c2cccc(C)n2)cn1,9.47%
5,Cc1nc(C)c(C(=O)N(C)Cc2cnn(C)c2)s1,-1.57%
6,CCOCCNC(=O)Cc1cccc(I)c1,9.62%
7,CCC(=O)N1CCCN(C(=O)C2SCCc3sccc32)CC1 (stereo not given),-8.98%
8,Cc1cnn(CC2CCCCN2CC(=O)Nc2nncs2)c1 (stereo not given),-0.208%
9,COCCn1cc(C(=O)N2CCCC2c2cccc(C)c2)ccc1=O (stereo not given),5.59%
10,CC(C)CC(=O)NCCCc1cc(N)n(-c2ccccc2)n1,-5.29%
11,CCCc1cc(NC2CCc3nc(CC)nn3C2)n2ncnc2n1 (stereo not given),-16.3%
12,CCN(C(c1cccnc1)c1ccc(F)cc1F)S(C)(=O)=O (stereo not given),10.8%
13,Cc1ccc(C(=O)N2CCCN(C)c3ccc(F)cc32)o1,-5.26%
14,OC1CCN(c2ccnc3c(F)cc(Br)cc23)CC1,11.6%
15,Cc1cnn(CC2CCCCN2C(=O)c2ccc(C#N)c(C)n2)c1 (stereo not given),-1.18%
16,Cn1[nH]c(C2CC2)c(-c2ccc3c(c2)OCO3)c1=N,-47.5%
17,O=C1COc2cc(C(=O)NCc3ccc(Cl)s3)ccc2N1,1.55%
18,NS(=O)(=O)c1cnn(CCC(=O)N(Cc2ccccc2)C2CC2)c1,4.53%
19,O=C(Nc1cccc(Cn2cccn2)c1)N1CCCC(N2CCCC2)C1 (stereo not given),4.13%
20,O=C(Nc1ccc(F)cc1F)N(CCC(F)(F)F)C[C@H](O)CO,-7.64%
21,NC(=O)C1CCN(Cc2ccc(S(=O)(=O)N3CCCC3)o2)CC1,1.04%
22,Cc1csc(N2CCN(Cc3ccn(C)c(=O)c3)CC2)n1,8.08%

row,Compound,cytotoxicity at 10 µM
1,CC(C)(C)CCN1CCN(Cn2nccc2-c2cccnc2)CC1,23.2%
2,Cc1ccc(CCNC(=O)NC2CCN(CC(F)(F)F)C2=O)cn1 (stereo not given),4.75%
3,CCc1nc(CN2CCCC(N(C)Cc3cnc(C)s3)C2)no1 (stereo not given),2.89%
4,Cc1nc(C)n(CC2CCCN2CC(=O)NCc2ccco2)n1 (stereo not given),-18.5%
5,Cc1n[nH]c(C)c1C1COCCN1C(=O)Cc1cccc(F)c1 (stereo not given),-10.7%
6,Cc1ccc(N2CCCC3(CCN(C(=O)CC(F)(F)F)C3)C2)nn1 (stereo not given),-108%
7,O=C(Cc1ccco1)N1C[C@H]2CCC[C@@]2(COCC2CC2)C1,-108%
8,COCc1cnc2n1CCN(C(=O)c1cn(C)c3ccccc13)C2C (stereo not given),-108%
9,O=C1COC2(CCN(c3ccccn3)CC2)CN1Cc1ccccn1,-0.861%
10,CCn1cc2c(n1)C(COC)CN(C(=O)COc1ccccc1C)C2 (stereo not given),0.719%
11,Cc1ncoc1C(=O)N1CCn2c(COCC3CC3)cnc2C1C (stereo not given),-1.67%
12,COCc1cc(CNCc2c(C)n(CC(C)C)c3ccccc23)n[nH]1,12%
13,CC(C)[C@H]1CN(Cc2c[nH]nn2)C[C@@H]1NC(=O)C1CCOCC1,22.3%
14,COCC(C)N1CCc2onc(-c3ccc(F)c(F)c3)c2C1 (stereo not given),-4.31%
15,CCn1ccnc1CN1CCN(Cc2ccc(C)o2)[C@@H]2CS(=O)(=O)C[C@@H]21,-11.2%
16,CCCN1CCCn2nc(CNC(=O)CCOC)cc2C1,-12.2%
17,O=C(CN1CCC(c2ccccc2)CC1)NCc1cc2n(n1)CCNC2,3.03%
18,CCOc1ccc(C(=O)N2CCC(Oc3ccccc3)(C(=O)O)CC2)o1,14.1%
19,CC(C)c1nc(CNc2nccc(CCC(F)(F)F)n2)cs1,1.24%
20,O=C(c1ccncc1Cl)N1CCN(Cc2ccco2)C(CCO)C1 (stereo not given),-9.84%
21,c1cncc(CN(Cc2ccsc2)Cc2ccc(C3CCCCO3)o2)c1 (stereo not given),14.8%
22,CCCn1cc(NC(=O)NCC2CCS(=O)(=O)C2)nn1 (stereo not given),0.186%

row,Compound,cytotoxicity at 10 µM
1,O=C1CC2(CCN(Cc3ccc(C(F)(F)F)nc3)CC2)CN1,-6.33%
2,CNC(=O)c1ccc(-n2c(COCC(=O)O)nc3c(C)cccc32)o1,-3.33%
3,CN(C)Cc1ccc(C2CCCCN2C(=O)c2cc(=O)[nH]c(=O)[nH]2)cc1 (stereo not given),-3.95%
4,CC(C)(O)CCc1ccc(C(=O)NCCC2CCCOC2)cc1 (stereo not given),0.782%
5,CN(CCc1nc2cc(Cl)ccc2[nH]1)C(=O)c1ncn[nH]1,-53.7%
6,CCCS(=O)(=O)N[C@H]1CN(c2ncccc2C(N)=O)C[C@@H]1C(C)C,5.78%
7,O=C(CCSc1ccc2c(c1)OCCO2)NCC1CCS(=O)(=O)C1 (stereo not given),-4.01%
8,O=C1CCC2(CCOC2)CN1Cc1ccc2nsnc2c1 (stereo not given),-7.73%
9,Cc1cccc(OC2(C(=O)O)CCN(C(=O)CCc3ccco3)CC2)c1,4.3%
10,Cc1ncc(C(=O)N2CCCC(C(=O)CCc3ccccc3)C2)s1 (stereo not given),19.4%
11,Cc1nc(CN(C)C(=O)c2ccc(Cn3cnnn3)cc2)cs1,-15.4%
12,CCN(Cc1noc(C)n1)C(=O)C(c1ccc(C)cc1)N(C)C (stereo not given),-5.21%
13,Cc1ccc(C(=O)N2CCCC3(C2)C(=O)N(C)c2ccccc23)c(=O)[nH]1 (stereo not given),-7.52%
14,CC(=O)N1CCCC(C(=O)N2CCN(c3cnn(C)c(=O)c3)CC2)C1 (stereo not given),0.761%
15,CCc1cc(N[C@H]2CCC[C@H]2CO)n2nc(C)c(C)c2n1,3.41%
16,CCOCC1CCN(C(=O)C(c2ccccc2F)N(C)C)CC1 (stereo not given),5.06%
17,CC(C)(C)OC(=O)NC1CCCN(Cc2cccs2)C1 (stereo not given),-40.7%
18,Cc1nc(N2CCN(C(=O)c3ccccc3)CC2)cc(-n2ccnc2)n1,0.0237%
19,CCC(C)c1ccc(NC(=O)C2CCN(C(=O)COC)CC2)cc1 (stereo not given),-3.16%
20,Cc1cc(CN[C@@H](C)C(N)=O)c(C)s1,-6.55%
21,CC(C)C(C)N(Cc1ccccn1)Cc1ccco1 (stereo not given),-1.99%
22,O=C1Nc2ccccc2C12CCCN(Cc1ccncc1)C2 (stereo not given),4.32%

row,Compound,cytotoxicity at 10 µM
1,CNc1cc(C)nc(N2CCC3(CC2)[C@H](O)C[C@@H]3OCCO)n1,-1.82%
2,Cc1cc(NCc2cc3n(n2)CCCN(C(=O)N(C)C)C3)ncn1,-11.4%
3,Cc1cc(N2CCN3CCCCC3C2)n2nc(C)c(C)c2n1 (stereo not given),-10.4%
4,Cc1cc(-c2nn(C)c(Cl)c2CN2CCOCC2CC(=O)O)no1 (stereo not given),-12.2%
5,COc1ccccc1OCCNC(=O)CN1CCN(C)CC1C (stereo not given),-12.1%
6,CC(C)c1ncc2c(n1)CN(Cc1nc(-c3ccco3)no1)CC2,-11.4%
7,c1ccc(-n2ccc(CNC3CCc4ncnn4C3)n2)cc1 (stereo not given),-2.57%
8,CCCc1nnc(NC(=O)Cc2c(C)nc(C)[nH]c2=O)s1,-10.7%
9,Cc1cc(NC(=O)CN2CCc3cncnc3C2)no1,-11.5%
10,Cc1ccc2[nH]c(C(=O)N3CCCC3Cn3cccn3)cc2c1 (stereo not given),-12%
11,Cn1cc(CCNC(=O)NC2CCN(Cc3ccccn3)CC2)cn1,-16.4%
12,COc1ccc(NC(=O)NCCCn2nc3ccccn3c2=O)cc1,-13.3%
13,CC1CCCCN1CCNC(=O)c1ccn(-c2cccc(F)c2)n1 (stereo not given),-26%
14,Cc1csc(N2CCCN(C(=O)C(C(C)C)n3cncn3)CC2)n1 (stereo not given),-7.71%
15,CCOc1ccccc1-c1cc(N)[nH]n1,5.75%
16,Cc1ccc(C(=O)N2CC[C@H]3[C@@H]2CCC(=O)N3c2ccccc2)cn1,-112%
17,Cc1oncc1C(=O)NCc1cc(=O)n2c(n1)CN(C)CCC2,5.02%
18,Cn1nc(C2CNCCO2)cc1CCOc1ccc(Cl)cc1 (stereo not given),-7.72%
19,O=C(NC[C@]12COC[C@H]1CN(Cc1cccnc1)C2)C1CCC1,-105%
20,Cc1ccc(CN2CCC3(CC2)NC(=O)CC3c2ccncc2)cc1C (stereo not given),3.75%
21,O=C(C1=CCCC1)N1C[C@@H]2COC[C@]2(COc2ncccc2F)C1,-99.3%
22,c1cnn(Cc2cn3c(n2)CN(Cc2nccs2)CC3)c1,2.76%
